For orientation: inhibition means the percentage by which the read-out fell short of the control. Usually MIC stands for the lowest concentration found to suppress growth. The low end stands for inhibition by little substance, the high end for a need for much substance.

Experimental findings from ChEMBL document CHEMBL4480412, “Deleting a Chromatin Remodeling Gene Increases the Diversity of Secondary Metabolites Produced by Colletotrichum higginsianum” (2019) are described below.

≈ marks a conversion by molar mass, not a printed value.

Assay [1] is described as follows: Antioxidant activity assessed as DPPH radical scavenging activity at 200 uM. The class given is functional.
The species named for assay [2] is Homo sapiens. Nature of the assay: Inhibition of hyaluronidase (unknown origin) at 200 uM relative to control.
Assay [3] relates to Botrytis cinerea. Kind of assay: Antifungal activity against Botrytis cinerea B05.10 by EUCAST method. The assay is classed as functional. An outline of the steps: (§1)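 Susceptibility testing by the EUCAST method; read-out is minimal inhibitory concentration (MIC). Amphotericin B used as reference antifungal.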
Assay [4] addresses T1, Tyrosinase (Homo sapiens) (UniProt P14679).
T1 sequence (whole entry): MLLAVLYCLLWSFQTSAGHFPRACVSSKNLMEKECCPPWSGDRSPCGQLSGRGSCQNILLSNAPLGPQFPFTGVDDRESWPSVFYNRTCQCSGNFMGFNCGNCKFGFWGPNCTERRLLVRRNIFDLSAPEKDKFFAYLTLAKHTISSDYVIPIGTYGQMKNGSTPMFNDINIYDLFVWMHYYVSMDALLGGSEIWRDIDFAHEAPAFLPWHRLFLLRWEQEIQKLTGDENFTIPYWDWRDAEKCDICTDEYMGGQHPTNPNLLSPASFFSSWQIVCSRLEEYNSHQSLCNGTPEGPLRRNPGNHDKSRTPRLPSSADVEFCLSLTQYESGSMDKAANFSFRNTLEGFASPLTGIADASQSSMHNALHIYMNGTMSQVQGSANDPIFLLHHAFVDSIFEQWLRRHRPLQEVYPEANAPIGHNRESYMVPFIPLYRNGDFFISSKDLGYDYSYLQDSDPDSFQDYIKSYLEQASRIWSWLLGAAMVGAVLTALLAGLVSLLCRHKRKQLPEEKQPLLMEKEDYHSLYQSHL
Nature of the assay: Inhibition of tyrosinase (unknown origin) at 200 uM relative to control.

The subject of assay [5] is Escherichia coli. Nature of the assay: Antibacterial activity against Escherichia coli ATCC 25922 by broth microdilution method. The class given is functional. A digest of the protocol:
(§2)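 Broth microdilution run to CLSI guidelines; read-out is minimal inhibitory concentration (MIC). Chloramphenicol used as reference antibacterial.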
A general note: Broth dilution looks for growth in wells or tubes with falling amounts of substance.

For assay [6], the system named is Micrococcus luteus. Kind of assay: Antibacterial activity against Micrococcus luteus ATCC 10240 by broth microdilution method. The class given is functional. A digest of the protocol: as §2
Assay [7] is filed under the species Homo sapiens. Nature of the assay: Inhibition of elastase (unknown origin) at 200 uM relative to control.
Assay [8] deals with Aspergillus ochraceus. Kind of assay: Antifungal activity against Aspergillus ochraceus ATCC 1009 by EUCAST method. The assay is classed as functional. An outline of the steps:
as §1

Assay [9] concerns Bacillus spizizenii. Kind of assay: Antibacterial activity against Bacillus subtilis ATCC 6633 by broth microdilution method. The assay is classed as functional. A digest of the protocol: as §2
The subject of assay [10] is Rhizopus arrhizus. Kind of assay: Antifungal activity against Rhizopus oryzae ATCC 11145 by EUCAST method. The assay is classed as functional. An outline of the steps: as §1
In assay [11] the target is Collagenase (Homo sapiens) (UniProt P08253+P14780+P22894+P45452+P03956). Kind of assay: Inhibition of collagenase (unknown origin) at 200 uM relative to control. The assay is classed as protein assay.

For the molecule `CO[C@@H]1[C@@H](O)[C@H](O)[C@H](OC(=O)C2=CC[C@H](C(C)C)[C@H]3C=C(C)CC[C@@H]23)[C@H](OC)[C@H]1O`, the inhibition in assay [1], in [2], in assay [4], in assay [7] and in assay [11] was < 20% in each case. For the same molecule, the MIC in assay [3], in [5], in assay [6], in assay [8], in [9] and in assay [10] was > 225 µM each time.

In the case of `O=C(N[C@H](CO)[C@H](O)c1ccc([N+](=O)[O-])cc1)C(Cl)Cl` [CHLORAMPHENICOL], the MIC in assay [5], in assay [6] and in assay [9] was 10 µM (≈ 3.23 µg/mL) each time.

Turning to `C[C@@H]1[C@H](O)[C@@H](C)/C=C/C=C/C=C/C=C/C=C/C=C/C=C/[C@H](O[C@@H]2O[C@H](C)[C@@H](O)[C@H](N)[C@@H]2O)C[C@@H]2O[C@](O)(C[C@@H](O)C[C@@H](O)[C@H](O)CC[C@@H](O)C[C@@H](O)CC(=O)O[C@H]1C)C[C@H](O)[C@H]2C(=O)O` [AMPHOTERICIN B], the MIC in [3], in [8] and in [10] was 2 µM (≈ 1.85 µg/mL) each time.

Take `CC(C)=CCc1c(O)cc(C)c(C=O)c1O`: the inhibition in [1], in assay [2], in [4], in assay [7] and in assay [11] was < 20% throughout. Moreover, the MIC in assay [3], in assay [5], in assay [6], in [8], in [9] and in assay [10] was > 225 µM each time.

As for `C=C1CC[C@@H]2[C@](C)(CC[C@H]3O[C@H](C(C)(C)O)CC[C@@]23C)[C@@H]1Cc1c(O)c(C)c(C)oc1=O`, the inhibition in assay [1], in assay [2], in assay [4], in assay [7] and in [11] was < 20% in each case. In addition, the MIC in assay [3], in assay [5], in assay [6], in [8], in assay [9] and in assay [10] was > 225 µM in each case.

For the molecule `CC(C)=CCc1c(O)cc(C)c(C(=O)O)c1O`, the inhibition in [1], in assay [2], in assay [4], in assay [7] and in assay [11] was < 20% in each case. Further, the MIC in assay [3], in assay [5], in [6], in assay [8], in assay [9] and in assay [10] was > 225 µM each time.

`C=C1CC[C@@H]2[C@](C)(CC[C@H]3O[C@@H](C(C)(C)O)CC[C@@]23C)[C@@H]1Cc1c(O)c(C)c(C)oc1=O`: the inhibition in [1], in assay [2], in [4], in assay [7] and in assay [11] was < 20% each time. Also, the minimal inhibitory concentration (MIC) in assay [3], in assay [5], in assay [6], in [8], in [9] and in [10] was > 225 µM each time.
